Data on 48 variants can be found in the RNAGym collection of RNA variant scans (doi:10.1002/anie.201605470).

B1: Osa-1-4 twister ribozyme (parent)
chain: CCGCCUAACACUGCCAAUGCCGGUCCCAAGCCCGGAUAAAAGUGGAGGGGGCGG

Variants of B1 are the subject of the data set. Description: self-cleavage, relative activity (ratio to wild type); higher = more cleavage; co-transcriptional. In short, it runs like this:
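For each read, cleavage status was taken from whether upstream sequence was present. The reads came from an Oryza sativa twister ribozyme of 54 nucleotides, whose DNA template was synthesised with 97 % wild-type base and 1 % of each other base at the 48 positions downstream of the cleavage site. The template was transcribed in vitro at 37 °C for 2 h with co-transcriptional self-cleavage, and the RNA was reverse-transcribed using a template-switching oligonucleotide, PCR-amplified and deep-sequenced. Relative activity is the fraction cleaved normalised to wild type.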
As for CCGCCUAACACUGCCAUUGCCGGUCCCAAGCCCGGAUAAAAGAGGAGGGGGCGG [A17U U43A], the self-cleavage was determined as 0.91.

Turning to CCGCCUAACACUGCCAUUGCCGGUCCCAAGCCCGGAUAAAAGCGGAGGGGGCGG [A17U U43C], the self-cleavage stood at 0.8.

Take CCGCCUAACACUGCCAUUGCCGGUCCCAAGCCCGGAUAAAAGGGGAGGGGGCGG [A17U U43G]: the self-cleavage was found to be 0.57.

Regarding CCGCCUAACACUGCCAAAGCCGGUCCCAAGCCCGGAUAAAAGGGGAGGGGGCGG [U18A U43G], the self-cleavage is 0.58.

On to CCGCCUAACACUGCCAAAGCCGGUCCCAAGCCCGGAUAAAAGAGGAGGGGGCGG [U18A U43A], for which the self-cleavage came to 0.83.

Take CCGCCUAACACUGCCAAAGCCGGUCCCAAGCCCGGAUAAAAGCGGAGGGGGCGG [U18A U43C]: the self-cleavage came to 0.36.

Turning to CCGCCUAACACUGCCAAUACCGGUCCCAAGCCCGGAUAAAAGUGGAGGGGUCGG [G19A G51U], the self-cleavage turned out to be 0.17.

For CCGCCUAACACUGCCAAUACCGGUCCCAAGCCCGGAUAAAAGUGGAGGGGACGG [G19A G51A], the self-cleavage was found to be 0.33.

With CCGCCUAACACUGCCAAUACCGGUCCCAAGCCCGGAUAAAAGUGGAGGGGCCGG [G19A G51C], the self-cleavage worked out at 0.08.

For the variant CCGCCUAACACUGCCAAUACCGGUCCCAAGCCCGGAUAAAAGUGGAGGAGGCGG [G19A G49A], the self-cleavage amounted to 0.08.

Take CCGCCUAACACUGCCAAUACCGGUCCCAAGCCCGGAUAAAAGUGGAGGCGGCGG [G19A G49C]: the self-cleavage worked out at 0.09.

Turning to CCGCCUAACACUGCCAAUACCGGUCCCAAGCCCGGAUAAAAGUGGAGGUGGCGG [G19A G49U], the self-cleavage is 0.08.

CCGCCUAACACUGCCAAUACCGGUCCCAAGCCCGGAUAAAAGUGCAGGGGGCGG [G19A G45C]: the self-cleavage is 0.06.

Turning to CCGCCUAACACUGCCAAUACCGGUCCCAAGCCCGGAUAAAAGUGAAGGGGGCGG [G19A G45A], the self-cleavage was 0.07.

As to CCGCCUAACACUGCCAAUACCGGUCCCAAGCCCGGAUAAAAGUGUAGGGGGCGG [G19A G45U], the self-cleavage stood at 0.06.

Turning to CCGCCUAACACUGCCAAUACCGGUCCCAAGCCCGGAUAAAAGUGGAGGGGGCUG [G19A G53U], the self-cleavage worked out at 0.13.

For CCGCCUAACACUGCCAAUACCGGUCCCAAGCCCGGAUAAAAGUGGAGGGGGCAG [G19A G53A], the self-cleavage worked out at 0.18.

In the case of CCGCCUAACACUGCCAAUACCGGUCCCAAGCCCGGAUAAAAGUGGAGGGGGCCG [G19A G53C], the self-cleavage amounted to 0.09.

With CCGCCUAACACUGCCAAUACCGGUCCCAAACCCGGAUAAAAGUGGAGGGGGCGG [G19A G30A], the self-cleavage stood at 0.05.

For CCGCCUAACACUGCCAAUACCGGUCCCAAUCCCGGAUAAAAGUGGAGGGGGCGG [G19A G30U], the self-cleavage is 0.06.

Turning to CCGCCUAACACUGCCAAUACCGGUCCCAACCCCGGAUAAAAGUGGAGGGGGCGG [G19A G30C], the self-cleavage stood at 0.07.

Turning to CCGCCUAACACUGCCAACACCGGUCCCAAGCCCGGAUAAAAGUGGAGGGGGCGG [G19A U18C], the self-cleavage was 0.93.

With CCGCCUAACACUGCCAAAACCGGUCCCAAGCCCGGAUAAAAGUGGAGGGGGCGG [G19A U18A], the self-cleavage was 0.84.

With CCGCCUAACACUGCCAAGACCGGUCCCAAGCCCGGAUAAAAGUGGAGGGGGCGG [G19A U18G], the self-cleavage stood at 1.01.

For CCGCCUAACACUGCCAAAGCCGGCCCCAAGCCCGGAUAAAAGUGGAGGGGGCGG [U18A U24C], the self-cleavage was 0.37.

Turning to CCGCCUAACACUGCCAAAGCCGGGCCCAAGCCCGGAUAAAAGUGGAGGGGGCGG [U18A U24G], the self-cleavage was determined as 0.02.

On to CCGCCUAACACUGCCAAAGCCGGACCCAAGCCCGGAUAAAAGUGGAGGGGGCGG [U18A U24A], for which the self-cleavage was found to be 0.25.

Regarding CCGCCUAACACCGCCAAUACCGGUCCCAAGCCCGGAUAAAAGUGGAGGGGGCGG [G19A U12C], the self-cleavage stood at 0.09.

In the case of CCGCCUAACACGGCCAAUACCGGUCCCAAGCCCGGAUAAAAGUGGAGGGGGCGG [G19A U12G], the self-cleavage was 0.13.

For CCGCCUAACACAGCCAAUACCGGUCCCAAGCCCGGAUAAAAGUGGAGGGGGCGG [G19A U12A], the self-cleavage was 0.12.

In the case of CCGCCUAACACUGCCAACGCCGGUCCCAAGCCCGGACAAAAGUGGAGGGGGCGG [U18C U37C], the self-cleavage came to 0.97.

With CCGCCUAACACUGCCAACGCCGGUCCCAAGCCCGGAAAAAAGUGGAGGGGGCGG [U18C U37A], the self-cleavage was found to be 0.69.

As for CCGCCUAACACUGCCAACGCCGGUCCCAAGCCCGGAGAAAAGUGGAGGGGGCGG [U18C U37G], the self-cleavage turned out to be 0.95.

With CCGCCUAACACUGCCAAUACCCGUCCCAAGCCCGGAUAAAAGUGGAGGGGGCGG [G19A G22C], the self-cleavage amounted to 0.05.

As for CCGCCUAACACUGCCAAUACCAGUCCCAAGCCCGGAUAAAAGUGGAGGGGGCGG [G19A G22A], the self-cleavage was 0.35.

Regarding CCGCCUAACACUGCCAAUACCUGUCCCAAGCCCGGAUAAAAGUGGAGGGGGCGG [G19A G22U], the self-cleavage was 0.12.

With CCGCCUAACACUGCCAAGGCCGGUCCCAAGCCCGGAUAAAAGCGGAGGGGGCGG [U18G U43C], the self-cleavage turned out to be 0.67.

On to CCGCCUAACACUGCCAAGGCCGGUCCCAAGCCCGGAUAAAAGAGGAGGGGGCGG [U18G U43A], for which the self-cleavage came to 0.76.

As for CCGCCUAACACUGCCAAGGCCGGUCCCAAGCCCGGAUAAAAGGGGAGGGGGCGG [U18G U43G], the self-cleavage is 0.77.

With CCGCCUAACACUGCCAAGGCCGGUCCCAAGCCCGGAUAAAAGUGGAGGGGGCGG [U18G], the self-cleavage came out at 0.84.

In the case of CCGCCUAACACUGCCAACGCCGGUCCCAAGCCCGGAUAAAAGUGGAGGGGGCGG [U18C], the self-cleavage came to 0.96.

Take CCGCCUAACACUGCCAAAGCCGGUCCCAAGCCCGGAUAAAAGUGGAGGGGGCGG [U18A]: the self-cleavage was determined as 0.95.

As to CCGCCUAACACUGCCAAUACCGGUCCCAAGCCCGGAUAAAAGUGGAGGGUGCGG [G19A G50U], the self-cleavage stood at 0.56.

Regarding CCGCCUAACACUGCCAAUACCGGUCCCAAGCCCGGAUAAAAGUGGAGGGCGCGG [G19A G50C], the self-cleavage was found to be 0.27.

As to CCGCCUAACACUGCCAAUACCGGUCCCAAGCCCGGAUAAAAGUGGAGGGAGCGG [G19A G50A], the self-cleavage was 0.92.

Consider CCGCCUAACACUGCCAAUACCGGUCCCAAGCCCGGAUAAAAGUGGAGGGGGCGG [G19A], for which the self-cleavage was 0.99.

Regarding CCGCCUAACACUGCCAACGCCGGGCCCAAGCCCGGAUAAAAGUGGAGGGGGCGG [U18C U24G], the self-cleavage came to 0.02.

For the variant CCGCCUAACACUGCCAACGCCGGACCCAAGCCCGGAUAAAAGUGGAGGGGGCGG [U18C U24A], the self-cleavage amounted to 0.21.
